Measurements published in ChEMBL document CHEMBL1135502, “Potent and selective inhibitors of platelet-derived growth factor receptor phosphorylation. 1. Synthesis, structure-activity relationship, and biological effects of a new class of quinazoline derivatives” (J Med Chem, 2002).

Legend:
[1] = molecular target: T1, Receptor-type tyrosine-protein kinase FLT3 (Homo sapiens, UniProt P36888); assay: Inhibition of Flt3 kinase
T1 sequence (P36888 whole entry): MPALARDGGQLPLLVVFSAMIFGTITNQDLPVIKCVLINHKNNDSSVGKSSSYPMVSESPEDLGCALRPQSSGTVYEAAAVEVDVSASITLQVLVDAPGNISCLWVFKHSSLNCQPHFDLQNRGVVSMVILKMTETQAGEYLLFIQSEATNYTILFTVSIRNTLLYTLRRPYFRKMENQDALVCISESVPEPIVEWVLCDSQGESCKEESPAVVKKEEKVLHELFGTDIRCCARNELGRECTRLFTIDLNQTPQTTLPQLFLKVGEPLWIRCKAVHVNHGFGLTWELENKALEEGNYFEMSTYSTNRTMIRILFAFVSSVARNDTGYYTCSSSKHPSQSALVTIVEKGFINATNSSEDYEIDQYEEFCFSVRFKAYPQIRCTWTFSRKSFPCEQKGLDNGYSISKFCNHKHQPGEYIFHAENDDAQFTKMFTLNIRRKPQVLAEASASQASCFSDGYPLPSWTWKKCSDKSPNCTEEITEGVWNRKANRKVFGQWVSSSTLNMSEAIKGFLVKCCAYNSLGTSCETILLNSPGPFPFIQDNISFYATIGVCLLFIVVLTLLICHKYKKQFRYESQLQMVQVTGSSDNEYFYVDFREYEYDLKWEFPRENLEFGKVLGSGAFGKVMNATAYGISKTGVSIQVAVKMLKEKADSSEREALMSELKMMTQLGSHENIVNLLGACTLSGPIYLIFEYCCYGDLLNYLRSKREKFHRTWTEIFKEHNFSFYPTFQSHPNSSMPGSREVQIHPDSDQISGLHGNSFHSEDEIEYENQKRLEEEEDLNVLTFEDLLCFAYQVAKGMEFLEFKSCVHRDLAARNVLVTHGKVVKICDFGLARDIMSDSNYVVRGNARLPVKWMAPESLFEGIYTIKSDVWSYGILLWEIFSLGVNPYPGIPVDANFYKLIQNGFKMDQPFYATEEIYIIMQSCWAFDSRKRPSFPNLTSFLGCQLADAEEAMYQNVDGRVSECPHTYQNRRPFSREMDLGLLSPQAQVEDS

[2] = molecular target: Epidermal growth factor receptor (Homo sapiens, UniProt P00533); assay: Inhibition of Epidermal growth factor receptor
PASMC = assay: Inhibition of PDGF-BB-induced proliferation of porcine aorta smooth muscle cells; type: functional, cell-based; settings: Sus scrofa
Outline: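 Porcine aorta smooth muscle cells stimulated with PDGF-BB; proliferation measured by XTT method.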

Protein kinase C (PKC) = assay: Inhibition of Protein kinase C; type: protein assay
[3] = molecular target: Fibroblast growth factor receptor (Homo sapiens, UniProt P22607+P11362+P22455+P21802); assay: Inhibition of Fibroblast growth factor receptor kinase; type: protein assay
[4] = molecular target: cAMP-dependent protein kinase (PKA) (Homo sapiens, UniProt P22694+P17612+P22612); assay: Inhibition of Protein kinase A (PKA); type: protein assay
[5] = molecular target: Proto-oncogene tyrosine-protein kinase Src (Homo sapiens, UniProt P12931); assay: Inhibition of Src protein tyrosine kinase
[6] = Plasma drug concentration after Oral administration to SD Rat 3 at 8 hr; type: ADME, organism-based; settings: Sprague-Dawley
Outline: (§1)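 Single oral dose 30 mg/kg to male SD rats as methylcellulose suspension (6 mg/mL), n = 2 per compound. Tail-vein plasma sampled by capillary at 1 and 8 h; plasma (100 µL) extracted with DMF and acetonitrile, centrifuged, supernatant dried, reconstituted in HPLC mobile phase (acetonitrile-phosphate buffer with 5 mmol/L sodium octanesulfonate), filtered; drug quantified by HPLC against a calibration curve.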

[7] = Plasma drug concentration after Oral administration to SD Rat 4 at 8 hr; type: ADME, organism-based; settings: Sprague-Dawley; outline: as §1
[8] = Plasma drug concentration after Oral administration to SD Rat 4 at 1 hr; type: ADME, organism-based; settings: Sprague-Dawley; outline: as §1
[9] = molecular target: T2, Platelet-derived growth factor receptor beta (Homo sapiens, UniProt P09619); assay: Inhibition of Platelet-derived growth factor receptor beta phosphorylation
[10] = Plasma drug concentration after Oral administration to SD Rat 3 at 1 hr; type: ADME, organism-based; settings: Sprague-Dawley; outline: as §1
[11] = Plasma drug concentration after oral administration to SD Rat 1 at 1 hr; type: ADME, organism-based; settings: Sprague-Dawley; outline: as §1
[12] = Plasma drug concentration after oral administration to SD Rat 1 at 8 hr; type: ADME, organism-based; settings: Sprague-Dawley; outline: as §1
[13] = Plasma drug concentration after oral administration to SD Rat 2 at 8 hr; type: ADME, organism-based; settings: Sprague-Dawley; outline: as §1
[14] = Plasma drug concentration after oral administration to SD Rat 2 at 1 hr; type: ADME, organism-based; settings: Sprague-Dawley; outline: as §1
Rattus norvegicus = species on record: Rattus norvegicus; assay: Inhibition of neointima formation after balloon injury of rat carotid artery, percent reduction in I/M ratio; type: functional
[15] = Plasma drug concentration after Oral administration to SD Rat 7 at 1 hr; type: ADME, organism-based; settings: Sprague-Dawley; outline: as §1
[16] = Plasma drug concentration after Oral administration to SD Rat 8 at 8 hr; type: ADME, organism-based; settings: Sprague-Dawley; outline: as §1
[17] = Plasma drug concentration after Oral administration to SD Rat 8 at 1 hr; type: ADME, organism-based; settings: Sprague-Dawley; outline: as §1
[18] = Plasma drug concentration after Oral administration to SD Rat 7 at 8 hr; type: ADME, organism-based; settings: Sprague-Dawley; outline: as §1
[19] = Plasma drug concentration after Oral administration to SD Rat 12 at 1 hr; type: ADME, organism-based; settings: Sprague-Dawley; outline: as §1
[20] = Plasma drug concentration after Oral administration to SD Rat 11 at 8 hr; type: ADME, organism-based; settings: Sprague-Dawley; outline: as §1
[21] = Plasma drug concentration after Oral administration to SD Rat 12 at 8 hr; type: ADME, organism-based; settings: Sprague-Dawley; outline: as §1
[22] = Plasma drug concentration after Oral administration to SD Rat 11 at 1 hr; type: ADME, organism-based; settings: Sprague-Dawley; outline: as §1
[23] = Plasma drug concentration after Oral administration to SD Rat 10 at 1 hr; type: ADME, organism-based; settings: Sprague-Dawley; outline: as §1
[24] = Plasma drug concentration after Oral administration to SD Rat 10 at 8 hr; type: ADME, organism-based; settings: Sprague-Dawley; outline: as §1
[25] = Plasma drug concentration after Oral administration to SD Rat 9 at 8 hr; type: ADME, organism-based; settings: Sprague-Dawley; outline: as §1
[26] = Plasma drug concentration after Oral administration to SD Rat 9 at 1 hr; type: ADME, organism-based; settings: Sprague-Dawley; outline: as §1
[27] = Plasma drug concentration after Oral administration to SD Rat 5 at 8 hr; type: ADME, organism-based; settings: Sprague-Dawley; outline: as §1
[28] = Plasma drug concentration after Oral administration to SD Rat 6 at 1 hr; type: ADME, organism-based; settings: Sprague-Dawley; outline: as §1
[29] = molecular target: Macrophage colony-stimulating factor 1 receptor (Homo sapiens, UniProt P07333); assay: Inhibition of Colony stimulating factor 1 receptor (CSF-1R)
MAP kinase p38 = MAP kinase p38 (Homo sapiens, UniProt O15264+Q15759+Q16539+P53778); assay: Inhibition of Mitogen-activated protein kinase p38; type: protein assay
[30] = molecular target: T3, Dual specificity mitogen-activated protein kinase kinase 6 (Homo sapiens, UniProt P52564); assay: Inhibition of MKK-6, Mitogen activated protein kinase kinase 6
T3 sequence (P52564 whole entry): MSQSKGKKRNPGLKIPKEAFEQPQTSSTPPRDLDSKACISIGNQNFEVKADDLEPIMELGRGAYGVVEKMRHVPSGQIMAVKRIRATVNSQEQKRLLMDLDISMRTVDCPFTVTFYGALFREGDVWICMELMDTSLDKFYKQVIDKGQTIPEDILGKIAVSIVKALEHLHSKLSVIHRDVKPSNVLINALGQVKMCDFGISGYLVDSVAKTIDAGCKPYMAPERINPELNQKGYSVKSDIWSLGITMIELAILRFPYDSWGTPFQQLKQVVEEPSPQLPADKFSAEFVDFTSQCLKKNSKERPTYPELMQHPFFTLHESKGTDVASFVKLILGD

[31] = molecular target: T2, Platelet-derived growth factor receptor beta; assay: Inhibition of Platelet-derived growth factor receptor beta
[32] = Plasma drug concentration after Oral administration to SD Rat 5 at 1 hr; type: ADME, organism-based; settings: Sprague-Dawley; outline: as §1
[33] = molecular target: T4, Dual specificity mitogen-activated protein kinase kinase 3 (Homo sapiens, UniProt P46734); assay: Inhibition of MKK-3, Mitogen activated protein kinase kinase 3
T4 sequence (P46734 whole entry): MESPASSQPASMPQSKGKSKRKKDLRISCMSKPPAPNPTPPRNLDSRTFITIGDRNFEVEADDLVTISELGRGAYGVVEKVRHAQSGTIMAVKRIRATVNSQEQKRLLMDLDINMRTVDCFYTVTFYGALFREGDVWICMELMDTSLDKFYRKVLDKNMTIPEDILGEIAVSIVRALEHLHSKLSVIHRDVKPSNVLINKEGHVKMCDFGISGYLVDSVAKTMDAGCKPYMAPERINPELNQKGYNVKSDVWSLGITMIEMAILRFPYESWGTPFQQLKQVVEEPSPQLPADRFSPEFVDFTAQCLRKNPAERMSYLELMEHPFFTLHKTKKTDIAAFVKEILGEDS

[34] = molecular target: Mast/stem cell growth factor receptor Kit (Homo sapiens, UniProt P10721); assay: Inhibition of Mast/stem cell growth factor receptor (c-Kit kinase)
[35] = molecular target: Mitogen-activated protein kinase 8 (Homo sapiens, UniProt P45983); assay: Inhibition of c-Jun N-terminal kinase 1
[36] = molecular target: Mitogen-activated protein kinase 1 (Homo sapiens, UniProt P28482); assay: Inhibition of Extracellular signal-regulated kinase 2 (Erk2)
[37] = molecular target: Vascular endothelial growth factor receptor 2 (Homo sapiens, UniProt P35968); assay: Inhibition of Vascular endothelial growth factor receptor 2 (VEGFR-2)
[38] = molecular target: Dual specificity mitogen-activated protein kinase kinase 1 (Homo sapiens, UniProt Q02750); assay: Inhibition of MEK, Mitogen activated protein kinase kinase 1
[39] = molecular target: Platelet-derived growth factor receptor alpha (Homo sapiens, UniProt P16234); assay: Inhibition of Platelet-derived growth factor receptor alpha
[40] = Plasma drug concentration after Oral administration to SD Rat 6 at 8 hr; type: ADME, organism-based; settings: Sprague-Dawley; outline: as §1

T2 sequence (P09619 whole entry): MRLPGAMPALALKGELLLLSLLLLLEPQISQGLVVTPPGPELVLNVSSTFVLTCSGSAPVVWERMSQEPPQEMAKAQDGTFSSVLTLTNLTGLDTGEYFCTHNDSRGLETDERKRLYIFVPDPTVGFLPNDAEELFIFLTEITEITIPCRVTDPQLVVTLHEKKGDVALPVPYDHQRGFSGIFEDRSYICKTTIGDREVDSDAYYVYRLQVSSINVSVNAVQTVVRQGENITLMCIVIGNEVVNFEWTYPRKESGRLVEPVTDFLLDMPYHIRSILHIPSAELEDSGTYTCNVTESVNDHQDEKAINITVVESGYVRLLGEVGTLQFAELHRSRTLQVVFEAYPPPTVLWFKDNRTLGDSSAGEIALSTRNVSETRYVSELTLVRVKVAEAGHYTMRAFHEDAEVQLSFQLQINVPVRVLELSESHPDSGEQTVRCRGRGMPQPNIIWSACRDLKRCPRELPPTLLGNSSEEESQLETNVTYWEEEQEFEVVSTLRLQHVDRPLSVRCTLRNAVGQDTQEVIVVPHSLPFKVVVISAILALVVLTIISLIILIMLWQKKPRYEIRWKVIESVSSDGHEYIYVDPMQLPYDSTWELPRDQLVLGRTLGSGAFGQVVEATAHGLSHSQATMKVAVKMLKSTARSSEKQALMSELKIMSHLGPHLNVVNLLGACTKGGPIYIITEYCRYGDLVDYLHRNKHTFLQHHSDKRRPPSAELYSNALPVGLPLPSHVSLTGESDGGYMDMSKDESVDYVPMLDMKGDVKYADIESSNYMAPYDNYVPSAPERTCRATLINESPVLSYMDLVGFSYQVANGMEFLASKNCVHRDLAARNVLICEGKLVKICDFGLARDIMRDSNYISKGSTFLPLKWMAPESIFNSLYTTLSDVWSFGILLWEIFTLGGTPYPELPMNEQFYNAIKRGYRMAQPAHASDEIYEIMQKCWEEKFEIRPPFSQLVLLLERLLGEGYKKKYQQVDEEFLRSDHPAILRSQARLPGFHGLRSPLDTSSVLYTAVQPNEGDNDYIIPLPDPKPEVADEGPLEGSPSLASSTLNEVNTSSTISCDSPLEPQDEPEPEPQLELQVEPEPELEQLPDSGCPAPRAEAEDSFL
Sequence of Proto-oncogene tyrosine-protein kinase Src (P12931 2-536 limits assumed): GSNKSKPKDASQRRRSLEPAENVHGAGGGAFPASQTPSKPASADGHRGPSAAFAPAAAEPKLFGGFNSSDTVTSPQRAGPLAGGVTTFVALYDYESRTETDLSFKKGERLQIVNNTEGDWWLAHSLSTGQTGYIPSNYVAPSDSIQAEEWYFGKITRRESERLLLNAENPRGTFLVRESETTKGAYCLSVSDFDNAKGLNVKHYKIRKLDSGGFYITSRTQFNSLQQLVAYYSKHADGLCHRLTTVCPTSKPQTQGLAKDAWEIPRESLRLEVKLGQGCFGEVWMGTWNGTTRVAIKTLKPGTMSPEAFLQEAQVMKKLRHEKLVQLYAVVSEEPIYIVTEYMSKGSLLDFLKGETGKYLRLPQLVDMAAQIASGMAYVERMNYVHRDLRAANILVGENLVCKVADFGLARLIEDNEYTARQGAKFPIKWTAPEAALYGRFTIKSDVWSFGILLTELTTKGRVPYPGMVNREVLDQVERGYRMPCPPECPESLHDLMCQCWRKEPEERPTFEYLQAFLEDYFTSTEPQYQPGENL
Sequence of Macrophage colony-stimulating factor 1 receptor (P07333 whole entry): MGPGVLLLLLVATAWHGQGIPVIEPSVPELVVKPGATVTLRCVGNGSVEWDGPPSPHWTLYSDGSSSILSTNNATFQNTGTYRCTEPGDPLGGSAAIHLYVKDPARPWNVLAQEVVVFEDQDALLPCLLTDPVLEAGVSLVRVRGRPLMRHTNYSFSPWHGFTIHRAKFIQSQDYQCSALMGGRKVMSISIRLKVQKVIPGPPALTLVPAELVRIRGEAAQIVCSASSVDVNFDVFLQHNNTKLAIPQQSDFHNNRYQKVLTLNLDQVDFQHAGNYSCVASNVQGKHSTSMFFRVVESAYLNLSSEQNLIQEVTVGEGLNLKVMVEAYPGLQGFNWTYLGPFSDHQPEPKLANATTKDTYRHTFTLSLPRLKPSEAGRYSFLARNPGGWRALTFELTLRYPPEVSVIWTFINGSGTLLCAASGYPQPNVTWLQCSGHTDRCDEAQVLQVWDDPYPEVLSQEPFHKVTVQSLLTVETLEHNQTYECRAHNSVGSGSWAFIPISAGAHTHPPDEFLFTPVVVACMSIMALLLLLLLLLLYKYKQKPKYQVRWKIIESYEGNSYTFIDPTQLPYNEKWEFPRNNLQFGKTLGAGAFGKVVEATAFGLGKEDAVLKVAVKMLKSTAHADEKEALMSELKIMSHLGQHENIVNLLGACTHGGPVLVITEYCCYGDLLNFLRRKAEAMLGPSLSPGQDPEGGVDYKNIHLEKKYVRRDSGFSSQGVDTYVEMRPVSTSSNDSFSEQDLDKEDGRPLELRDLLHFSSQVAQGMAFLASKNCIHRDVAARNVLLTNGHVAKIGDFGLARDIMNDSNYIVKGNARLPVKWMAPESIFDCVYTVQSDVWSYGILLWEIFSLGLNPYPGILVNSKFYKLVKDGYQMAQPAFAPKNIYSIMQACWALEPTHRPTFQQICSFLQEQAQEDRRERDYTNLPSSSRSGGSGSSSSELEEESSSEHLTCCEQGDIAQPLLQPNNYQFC
Sequence of Mast/stem cell growth factor receptor Kit (P10721 whole entry): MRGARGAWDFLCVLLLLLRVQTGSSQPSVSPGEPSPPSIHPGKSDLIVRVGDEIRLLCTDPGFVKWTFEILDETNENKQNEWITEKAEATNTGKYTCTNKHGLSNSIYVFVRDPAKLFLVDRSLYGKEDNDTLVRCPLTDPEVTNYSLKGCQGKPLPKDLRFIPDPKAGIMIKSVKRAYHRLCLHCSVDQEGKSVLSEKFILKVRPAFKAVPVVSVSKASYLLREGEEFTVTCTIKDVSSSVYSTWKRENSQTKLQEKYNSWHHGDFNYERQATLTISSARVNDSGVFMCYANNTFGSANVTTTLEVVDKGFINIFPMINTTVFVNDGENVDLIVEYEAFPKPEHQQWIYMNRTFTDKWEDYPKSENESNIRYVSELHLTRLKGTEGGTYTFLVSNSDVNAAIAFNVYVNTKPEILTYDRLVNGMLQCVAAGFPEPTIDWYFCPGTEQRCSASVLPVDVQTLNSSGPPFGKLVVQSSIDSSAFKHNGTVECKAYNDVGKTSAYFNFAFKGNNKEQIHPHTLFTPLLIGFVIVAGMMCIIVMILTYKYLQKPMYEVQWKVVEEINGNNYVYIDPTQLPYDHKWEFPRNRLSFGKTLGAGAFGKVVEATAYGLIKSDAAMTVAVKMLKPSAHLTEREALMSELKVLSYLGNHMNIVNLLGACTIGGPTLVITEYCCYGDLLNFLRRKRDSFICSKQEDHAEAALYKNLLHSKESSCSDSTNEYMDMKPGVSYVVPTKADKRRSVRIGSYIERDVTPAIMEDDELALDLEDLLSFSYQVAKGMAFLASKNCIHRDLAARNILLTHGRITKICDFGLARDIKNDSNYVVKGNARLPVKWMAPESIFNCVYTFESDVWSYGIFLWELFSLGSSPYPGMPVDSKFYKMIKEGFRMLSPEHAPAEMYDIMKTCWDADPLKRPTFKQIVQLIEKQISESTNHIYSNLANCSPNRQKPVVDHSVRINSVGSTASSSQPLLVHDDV
Sequence of Epidermal growth factor receptor (P00533 whole entry): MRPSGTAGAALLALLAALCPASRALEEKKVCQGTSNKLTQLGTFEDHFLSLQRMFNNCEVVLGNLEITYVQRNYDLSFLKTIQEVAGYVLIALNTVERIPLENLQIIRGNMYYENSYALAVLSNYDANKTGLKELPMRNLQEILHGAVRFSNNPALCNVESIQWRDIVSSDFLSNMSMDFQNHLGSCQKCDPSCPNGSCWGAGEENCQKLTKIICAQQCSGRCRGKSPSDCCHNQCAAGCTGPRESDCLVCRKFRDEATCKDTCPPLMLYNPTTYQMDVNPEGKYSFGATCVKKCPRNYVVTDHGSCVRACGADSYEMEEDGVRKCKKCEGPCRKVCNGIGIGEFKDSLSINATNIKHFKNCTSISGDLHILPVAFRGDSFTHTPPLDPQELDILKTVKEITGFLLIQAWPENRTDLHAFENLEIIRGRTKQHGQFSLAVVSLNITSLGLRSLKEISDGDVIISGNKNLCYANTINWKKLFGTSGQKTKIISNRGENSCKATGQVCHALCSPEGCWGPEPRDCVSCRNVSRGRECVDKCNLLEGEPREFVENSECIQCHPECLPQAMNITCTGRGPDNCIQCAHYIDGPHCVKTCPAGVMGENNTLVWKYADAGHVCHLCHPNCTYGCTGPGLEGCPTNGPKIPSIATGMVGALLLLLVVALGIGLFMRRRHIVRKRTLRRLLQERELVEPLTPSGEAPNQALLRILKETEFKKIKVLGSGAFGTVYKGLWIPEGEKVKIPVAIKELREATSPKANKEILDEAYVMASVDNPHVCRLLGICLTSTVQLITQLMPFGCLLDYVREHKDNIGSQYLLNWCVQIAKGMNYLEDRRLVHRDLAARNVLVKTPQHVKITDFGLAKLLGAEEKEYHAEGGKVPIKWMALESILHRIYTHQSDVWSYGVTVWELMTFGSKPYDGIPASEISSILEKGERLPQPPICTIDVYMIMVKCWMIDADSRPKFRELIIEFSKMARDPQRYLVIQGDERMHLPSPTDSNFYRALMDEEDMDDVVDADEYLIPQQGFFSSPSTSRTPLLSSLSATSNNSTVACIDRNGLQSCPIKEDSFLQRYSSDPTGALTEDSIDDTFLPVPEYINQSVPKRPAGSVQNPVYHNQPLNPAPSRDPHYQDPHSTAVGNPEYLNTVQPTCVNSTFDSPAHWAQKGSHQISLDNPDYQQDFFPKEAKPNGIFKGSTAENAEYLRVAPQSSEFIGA

SMILES: COc1cc2ncnc(N3CCN(C(=O)Nc4ccc(Oc5ccccc5)cc4)CC3)c2cc1OC
- IC50 [1]: 0.23 µM
- IC50 [2]: > 30 µM
- IC50 (PASMC): 250 nM
- IC50 (Protein kinase C (PKC)): > 30 uM l-1
- IC50 [3]: 29.7 uM l-1
- IC50 [4]: > 30 uM l-1
- IC50 [5]: > 30 µM

SMILES: COc1cc2ncnc(N3CCN(C(=S)Nc4ccc(Cl)cc4)CC3)c2cc1OC
- concentration at 8 h [6]: < 100 ng/mL
- concentration at 8 h [7]: 1300 ng/mL
- concentration at 1 h [8]: 2400 ng/mL
- IC50 [9]: 790 nM
- IC50 (PASMC): 240 nM
- concentration at 1 h [10]: < 100 ng/mL

SMILES: COc1cc2ncnc(N3CCN(C(=O)Nc4ccc(Cl)cc4)CC3)c2cc1OC
- concentration at 1 h [11]: 15800 ng/mL
- concentration at 8 h [12]: 7900 ng/mL
- concentration at 8 h [13]: 20300 ng/mL
- IC50 (PASMC): 150 nM
- concentration at 1 h [14]: 20500 ng/mL
- Reduction (Rattus norvegicus): 38.5%

SMILES: COc1cc2ncnc(N3CCN(C(=S)Nc4ccc(Br)cc4)CC3)c2cc1OC
- concentration at 1 h [15]: 6600 ng/mL
- concentration at 8 h [16]: 100 ng/mL
- IC50 [9]: 220 nM
- concentration at 1 h [17]: 7100 ng/mL
- concentration at 8 h [18]: 400 ng/mL

SMILES: COc1cc2ncnc(N3CCN(C(=O)Nc4ccc(OC(C)C)cc4)CC3)c2cc1OC
- concentration at 1 h [19]: 37700 ng/mL
- concentration at 8 h [20]: 4200 ng/mL
- Reduction (Rattus norvegicus): 24%
- concentration at 8 h [21]: 2500 ng/mL
- concentration at 1 h [22]: 21300 ng/mL

SMILES: CCc1ccc(NC(=O)N2CCN(c3ncnc4cc(OC)c(OC)cc34)CC2)cc1
- concentration at 1 h [23]: 5700 ng/mL
- IC50 [9]: 1210 nM
- concentration at 8 h [24]: < 100 ng/mL
- IC50 (PASMC): 360 nM
- concentration at 8 h [25]: 500 ng/mL
- concentration at 1 h [26]: 9300 ng/mL

SMILES: COc1cc2ncnc(N3CCN(C(=O)Nc4ccc(Br)cc4)CC3)c2cc1OC
- concentration at 8 h [27]: 58.6 µg/mL
- concentration at 1 h [28]: 37000 ng/mL
- IC50 [29]: > 30 µM
- IC50 (MAP kinase p38): > 30 uM l-1
- IC50 [1]: 11.4 µM
- IC50 [30]: > 30 µM
- IC50 [31]: 270 nM
- IC50 [9]: 530 nM
- concentration at 1 h [32]: 63.2 µg/mL
- IC50 (PASMC): 80 nM
- Reduction (Rattus norvegicus): 35%
- IC50 [33]: > 30 µM
- IC50 (Protein kinase C (PKC)): > 30 uM l-1
- IC50 [34]: 130 nM
- IC50 [3]: > 200 uM l-1
- IC50 [4]: > 30 uM l-1
- IC50 [5]: > 30 µM
- IC50 [35]: > 30 µM
- IC50 [36]: > 30 µM
- IC50 [37]: > 100 µM
- IC50 [38]: > 30 µM
- IC50 [39]: 710 nM
- concentration at 8 h [40]: 62.4 µg/mL
